Assay results as given in article PMC7814958 (Nuclear medicine and biology, 2020).
“And” between values parts separate entries of the source, which are not always exact repeats. Equal entries are not always repeated.

Tests used:
[1] = reported for glutamine; cited from earlier work
ASCT-2 transporter [2] = biological target: T1, ASCT-2 transporter (Homo sapiens, UniProt Q15758); assay: [3H]glutamine uptake concentration dependency; format: cell-based; settings: for affinity towards the ASCT-2 transporter (in words): human PC-3 cell line
T1 sequence (Q15758 1-541): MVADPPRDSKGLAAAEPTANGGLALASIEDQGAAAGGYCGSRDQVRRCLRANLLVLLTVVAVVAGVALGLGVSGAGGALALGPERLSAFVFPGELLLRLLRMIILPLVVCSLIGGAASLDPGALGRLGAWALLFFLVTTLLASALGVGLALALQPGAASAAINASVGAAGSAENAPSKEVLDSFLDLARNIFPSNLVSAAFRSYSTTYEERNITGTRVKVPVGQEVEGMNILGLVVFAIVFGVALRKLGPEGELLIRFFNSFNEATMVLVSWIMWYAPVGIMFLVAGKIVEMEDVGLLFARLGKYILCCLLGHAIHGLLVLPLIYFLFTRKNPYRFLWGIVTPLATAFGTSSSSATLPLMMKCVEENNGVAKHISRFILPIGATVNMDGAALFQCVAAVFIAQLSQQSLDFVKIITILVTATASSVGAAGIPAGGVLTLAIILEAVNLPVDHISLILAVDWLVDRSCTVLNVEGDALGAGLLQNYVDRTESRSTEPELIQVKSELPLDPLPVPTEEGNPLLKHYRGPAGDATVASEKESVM
How it was run: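 Human PC-3 cells kept in RPMI with 10% FCS, 1% L-glutamine and pen/strep, plated the prior day at 175,000 cells/mL. Washed twice in HEPES+ (pH 7.4), then 5 min at 37 °C with [3H]-L-glutamine (111 kBq/mL) over a 10–1200 μM glutamine stock series, ± unlabelled test compound. Ice-cold PBS+BSA stop, NaOH lysis, scintillation counting, BCA normalisation. Non-linear Michaelis-Menten fits; Ki from Km and Km,app at inhibitor concentration.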

ASCT-2 transporter [3] = biological target: T2, ASCT-2 transporter (Rattus norvegicus, UniProt D3ZJ25); assay: [3H]glutamine uptake concentration dependency; format: cell-based; settings: for affinity towards the ASCT-2 transporter (in words): rat F98 cell line
T2 sequence (D3ZJ25 1-555): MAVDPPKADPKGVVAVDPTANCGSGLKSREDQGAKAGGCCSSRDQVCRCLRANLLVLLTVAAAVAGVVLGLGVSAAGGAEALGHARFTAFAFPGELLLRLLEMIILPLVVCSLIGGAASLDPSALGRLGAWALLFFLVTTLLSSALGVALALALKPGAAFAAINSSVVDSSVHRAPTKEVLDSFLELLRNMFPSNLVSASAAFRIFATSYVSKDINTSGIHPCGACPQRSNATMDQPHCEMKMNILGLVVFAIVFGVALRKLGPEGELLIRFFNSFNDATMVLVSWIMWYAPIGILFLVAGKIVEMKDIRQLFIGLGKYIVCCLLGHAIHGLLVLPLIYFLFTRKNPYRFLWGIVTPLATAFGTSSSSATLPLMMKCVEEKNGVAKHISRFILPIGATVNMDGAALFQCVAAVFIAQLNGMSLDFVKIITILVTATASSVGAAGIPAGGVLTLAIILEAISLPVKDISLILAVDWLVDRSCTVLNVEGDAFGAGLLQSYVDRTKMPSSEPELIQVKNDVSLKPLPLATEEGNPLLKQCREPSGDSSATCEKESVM
How it was run: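 Rat F98 cells grown in DMEM with 10% FCS, 1% L-glutamine and pen/strep, seeded the day before at 125,000 cells/mL. After two HEPES+ washes (pH 7.4), cells took up [3H]-L-glutamine (111 kBq/mL) for 5 min at 37 °C. Glutamine stocks spanned 10–1200 μM, ± non-radioactive test compound. Stopped on ice, NaOH lysis, scintillation counting, BCA protein correction. Ki from Michaelis-Menten Km versus Km,app.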

ASCT-2 = biological target: T3, ASCT-2 (Homo sapiens, UniProt Q15758); assay: Inhibition of [3H]-L-glutamine uptake in PC-3 cells; format: cell-based; settings: 5 min, 37 °C, n=3
T3 sequence (Q15758 1-541): T1 sequence (Q15758 1-541)
How it was run: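 PC-3 cells grown in RPMI with 10% FCS, 1% L-glutamine and pen/strep at 37 °C, 5% CO2, seeded at 175,000 cells/mL the day before. Washed twice in HEPES+ buffer (pH 7.4, 100 mM NaCl, 1 g/L BSA), then given [3H]-L-glutamine (111 kBq/mL) with unlabelled glutamine ± test compound. Stopped on ice with cold PBS+BSA, NaOH-lysed, scintillation-counted, BCA protein-corrected.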

[4] = system: ASCT-2 expressing wild-type HEK-293 cells; assay: Inhibition of [3H]glutamine uptake in wild-type HEK-293 cell line; format: cell-based; settings: 50 μM glutamine; 5 min, 37 °C; n=3
How it was run: (§1)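 Wild-type or CRISPR-Cas9 SLC1A5-knockout HEK-293 cells grown in DMEM (10% FCS, 1% L-glutamine), seeded at 175,000 cells/mL on poly-D-lysine-coated wells the day before. Washed in HEPES+ (pH 7.4), then given 50 μM [3H]-L-glutamine/glutamine ± test compound. Stopped with ice-cold PBS+BSA, washed, lysed in 0.1 M NaOH, scintillation-counted, BCA protein-normalized. Knockout checked by flow cytometry.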

[5] = system: SLC1A5 knock-out HEK-293 cell line; assay: Inhibition of [3H]glutamine uptake in ASCT-2 knock-out HEK-293 cell line; format: cell-based; settings: 50 μM glutamine; 5 min, 37 °C; n=3
How it was run: as §1

LogD7.4 determination = format: physicochemical; settings: n=3
How it was run: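 1 MBq radiolabelled test compound added to PBS/n-octanol (1:1, V:V), vortexed and spun 10 min at 1100 g. Aliquots of each layer counted in a NaI(Tl) scintillation counter. LogD7.4 taken as log of octanol/PBS count ratio; n=3.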

[6] = In vitro stability in formulation; format: physicochemical; settings: 37 °C; analytical HPLC; no degradation products found
How it was run: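 Radiolabelled test compound held in its formulation at 37 °C for 30, 70, 120 and 180 min after radiosynthesis. Formulation was HPLC eluate (ethanol/10 mM ammonium acetate), diluted with PBS for the biphenyl analogue. At each point 7 MBq was run on analytical C18 HPLC with radio and UV (205 nm) detection at 1.0 mL/min. Runs were isocratic, ethanol/10 mM ammonium acetate 10:90 or 30:70.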

PC-3 xenograft = assay: Dynamic microPET in PC-3 xenograft model; format: in vivo, mice
How it was run: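 Male Swiss nu/nu mice (n=5) received 5 × 10^6 PC-3 cells with Matrigel in the right flank at 8 weeks and the left flank a week later; scanned seven weeks post-inoculation. Fasted ≥6 h, isoflurane anaesthesia, 18.5 MBq i.v. via tail vein. 1-h dynamic PET (1-min frames to 25 min, then 5-min), then CT. Manual tumor and leg-muscle ROIs; SUV decay- and syringe-corrected.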

[7] = Biodistribution study in PC-3 inoculated mice; format: in vivo
How it was run: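 PC-3 flank xenografts in male Swiss nu/nu mice, prepared as for imaging. Seven weeks post-inoculation, 5.0 MBq radiotracer given i.v. via lateral tail vein. Mice killed by cervical dislocation at 20 and 60 min p.i. (n=3 each). Blood drawn by cardiac puncture; organs dissected, rinsed with water, weighed and counted. Results as %ID/g ± SD.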

[8] = Swiss nu/nu male mice, PC-3, i.v., 20 min, n=3
[9] = Swiss nu/nu male mice, PC-3, i.v., 60 min, n=3

Compound: NC(=O)CC[C@H](N)C(=O)O [glutamine]
- logD7.4 [1]: −3.64

Compound: N[C@@H](CCC(=O)Nc1ccc(-c2ccc(F)cc2)cc1)C(=O)O [FBPG, N5-(4’-fluoro-[1,1’-biphenyl]-4-yl)glutamine]
- Ki (ASCT-2 transporter [2]): 604 µM
- affinity towards the ASCT-2 transporter (in words) (ASCT-2 transporter [2]): low affinity
- Ki (ASCT-2 transporter [3]): 1420 µM
- affinity towards the ASCT-2 transporter (in words) (ASCT-2 transporter [3]): low affinity
- relative uptake of [3H]-L-glutamine in presence of inhibitor compared to basal uptake (ASCT-2): 92 ± 1%
- relative uptake of [3H]glutamine in presence of inhibitor compared to basal uptake, Wild-type HEK-293 [4]: 95 ± 6%
- relative uptake of [3H]glutamine in presence of inhibitor compared to basal uptake, ASCT-2 KO HEK-293 [5]: 58 ± 9%

Compound: N[C@@H](CCC(=O)Nc1ccc(F)cc1)C(=O)O [FPG, N5-(4-fluorophenyl)glutamine]
- Ki (ASCT-2 transporter [2]): 234 µM
- affinity towards the ASCT-2 transporter (in words) (ASCT-2 transporter [2]): moderate affinity
- Ki (ASCT-2 transporter [3]): 850 µM
- affinity towards the ASCT-2 transporter (in words) (ASCT-2 transporter [3]): low affinity
- relative uptake of [3H]-L-glutamine in presence of inhibitor compared to basal uptake (ASCT-2): 94 ± 9%
- relative uptake of [3H]glutamine in presence of inhibitor compared to basal uptake, Wild-type HEK-293 [4]: 96 ± 7%
- relative uptake of [3H]glutamine in presence of inhibitor compared to basal uptake, ASCT-2 KO HEK-293 [5]: 60 ± 7%

Compound: N[C@@H](CCC(=O)Nc1ccc(-c2ccc([18F])cc2)cc1)C(=O)O [[^18F]FBPG, [^18F]fluorobiphenylglutamine]
- logD7.4 (octanol/PBS ratio at pH 7.4) (LogD7.4 determination): 1.11 ± 0.01 and 1.11
- stability in formulation [6]: at least 3 hours
- T/Mmean (mean tumor-to-muscle ratio) (PC-3 xenograft; PC-3 xenograft mice, 18.5 MBq i.v., leg muscle as reference): 1.20 ± 0.15
- SUVmean (mean standardized uptake value) (PC-3 xenograft; PC-3 xenograft mice, 18.5 MBq i.v., tumor ROI): 0.17 ± 0.04
- tumor uptake on PET (in words) (PC-3 xenograft; mice bearing PC-3 xenografts): very low uptake
- bone uptake as indication of defluorination (in words) ([7]; PC-3 inoculated mice): No enhanced uptake in the bone
- Bladder uptake %ID/g 20 min post-injection [7, 8]: 1.33 ± 0.77 %ID/g
- Blood uptake %ID/g 20 min post-injection [7, 8]: 5.49 ± 0.74 %ID/g
- Bone uptake %ID/g 20 min post-injection [7, 8]: 0.95 ± 0.20 %ID/g
- Brain uptake %ID/g 20 min post-injection [7, 8]: 0.67 ± 0.13 %ID/g
- Fat uptake %ID/g 20 min post-injection [7, 8]: 0.92 ± 0.26 %ID/g
- Heart uptake %ID/g 20 min post-injection [7, 8]: 2.03 ± 0.47 %ID/g
- Kidney uptake %ID/g 20 min post-injection [7, 8]: 11.52 ± 3.91 %ID/g
- Large intestine uptake %ID/g 20 min post-injection [7, 8]: 0.39 ± 0.14 %ID/g
- Liver uptake %ID/g 20 min post-injection [7, 8]: 7.43 ± 1.80 %ID/g
- Lung uptake %ID/g 20 min post-injection [7, 8]: 5.03 ± 1.14 %ID/g
- Muscle uptake %ID/g 20 min post-injection [7, 8]: 0.45 ± 0.09 %ID/g
- Prostate uptake %ID/g 20 min post-injection [7, 8]: 2.13 ± 1.90 %ID/g
- Skin uptake %ID/g 20 min post-injection [7, 8]: 0.79 ± 0.10 %ID/g
- Small intestine uptake %ID/g 20 min post-injection [7, 8]: 5.77 ± 5.82 %ID/g
- Spleen uptake %ID/g 20 min post-injection [7, 8]: 3.11 ± 0.28 %ID/g
- Stomach uptake %ID/g 20 min post-injection [7, 8]: 2.89 ± 1.72 %ID/g
- Tumor uptake %ID/g 20 min post-injection [7, 8]: 0.46 ± 0.09 %ID/g
- Bladder uptake %ID/g 60 min post-injection [7, 9]: 2.54 ± 1.47 %ID/g
- Blood uptake %ID/g 60 min post-injection [7, 9]: 4.24 ± 0.85 %ID/g
- Bone uptake %ID/g 60 min post-injection [7, 9]: 0.67 ± 0.14 %ID/g
- Brain uptake %ID/g 60 min post-injection [7, 9]: 0.38 ± 0.03 %ID/g
- Fat uptake %ID/g 60 min post-injection [7, 9]: 1.21 ± 1.05 %ID/g
- Heart uptake %ID/g 60 min post-injection [7, 9]: 1.50 ± 0.52 %ID/g
- Kidney uptake %ID/g 60 min post-injection [7, 9]: 14.46 ± 1.71 %ID/g
- Large intestine uptake %ID/g 60 min post-injection [7, 9]: 0.53 ± 0.07 %ID/g
- Liver uptake %ID/g 60 min post-injection [7, 9]: 4.44 ± 0.83 %ID/g
- Lung uptake %ID/g 60 min post-injection [7, 9]: 3.75 ± 0.43 %ID/g
- Muscle uptake %ID/g 60 min post-injection [7, 9]: 0.48 ± 0.28 %ID/g
- Prostate uptake %ID/g 60 min post-injection [7, 9]: 2.60 ± 1.12 %ID/g
- Skin uptake %ID/g 60 min post-injection [7, 9]: 0.57 ± 0.10 %ID/g
- Small intestine uptake %ID/g 60 min post-injection [7, 9]: 19.10 ± 4.83 %ID/g
- Spleen uptake %ID/g 60 min post-injection [7, 9]: 2.07 ± 0.26 %ID/g
- Stomach uptake %ID/g 60 min post-injection [7, 9]: 0.85 ± 0.01 %ID/g
- Tumor uptake %ID/g 60 min post-injection [7, 9]: 0.42 ± 0.09 %ID/g
